Screening results as filed in PubChem BioAssay.
LEDGF integ inh: blocks HIV-1 LEDGF/p75-dependent DNA integration | TR-FRET IN-LEDGF/p75 DNA integration, Eu/Cy5 | inhibition, % at 3.7 µM | 370,000 tested, 0.64% active | AID 743269;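 active = inhibition above the screen-wide mean plus 3 SD, cut at about 13% in these data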;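 note: signal is the Cy5 over europium emission ratio at 671 and 618 nm; 0% = plate median of compound wells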
TDP2 absorb: TDP2 (human) inhibition, absorbance primary screen | O95551 | recombinant TDP2, T5PNP hydrolysis, p-nitrophenol absorbance 415 nm | inhibition, % at 12.8 µM | 370,000 tested, 0.34% active;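 active = inhibition above the mean of all tested compounds plus 3 SD, set per campaign, cut at about 25% in these data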;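 note: 0% = DMSO with enzyme and 100% = buffer with substrate but no TDP2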
Target sequence (O95551 whole entry, looked up): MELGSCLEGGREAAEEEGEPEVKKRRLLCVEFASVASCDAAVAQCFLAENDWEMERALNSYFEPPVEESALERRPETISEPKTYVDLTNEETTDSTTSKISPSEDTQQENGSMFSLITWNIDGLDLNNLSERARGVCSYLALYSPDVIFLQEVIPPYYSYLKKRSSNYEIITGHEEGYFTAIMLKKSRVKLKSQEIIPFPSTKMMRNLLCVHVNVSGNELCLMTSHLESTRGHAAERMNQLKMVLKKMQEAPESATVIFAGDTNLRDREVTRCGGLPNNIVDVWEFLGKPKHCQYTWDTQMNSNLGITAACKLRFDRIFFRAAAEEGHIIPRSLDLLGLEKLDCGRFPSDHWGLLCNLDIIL
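System: recombinant human TDP2 / Amount: 120 nM TDP2 per well / Also added: 5 mM T5PNP chromogenic substrate / Doses: 12.8 µM single point, 1% DMSO / Incubation: 2 h at 37 °C / Detection: p-Nitrophenol epi absorbance / Evaluation: % inhibition relative to enzyme-containing and enzyme-free wells / Repeats: singlicate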
ASAP1 inh: blocks human ASAP1-stimulated Arf1 GTP hydrolysis; GDP FP detection; 360,000 tested, 0.19% active; inhibition, % at 16.5 µM; in the data active = inhibition above about 25%;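 note: 0% = vehicle with enzyme and substrate and 100% = no enzyme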
Casp6 inh: blocks human caspase-6 cleavage activity | 350,000 tested, 0.53% active | P55212 | inhibition, % at 12.5 µM | purified caspase-6, Z-VEID-R110 cleavage fluorescence | AID 686996;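 active = mean inhibition across replicates at least about 35%, with every replicate also reaching that limit, limit read from the data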;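 note: 0% = median of neutral control wells and 100% = no fluorescence left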
ARFGAP1 inhibitor: inhibits rat ARF GTPase activating protein 1; Q62848; Arfgap1-stimulated ARF1 GTP hydrolysis, GDP FP detection; inhibition, % at 16.5 µM; 360,000 tested, 0.26% active;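 active = inhibition above a per-plate limit, mean inhibition of low control wells plus 3 SD, cut at about 25% in these data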;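 note: 0% = DMSO wells with enzyme and 100% = wells lacking Arfgap1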
Target sequence (Q62848 1-136 limits assumed): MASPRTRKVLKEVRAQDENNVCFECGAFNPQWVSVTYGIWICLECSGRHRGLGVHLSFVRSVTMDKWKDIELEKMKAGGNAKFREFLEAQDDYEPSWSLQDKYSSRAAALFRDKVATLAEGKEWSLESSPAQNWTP
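system = rat Arfgap1 catalytic domain, aa 1-136 | technique = FP, GDP Alexa 633 tracer displaced from anti-GDP antibody, 620/688 nm | compound = one concentration, 16.5 µM, DMSO 1.26% | medium = HEPES-based buffer, pH 7.5 | timing = compound-enzyme preincubation 20 min, reaction 120 min, detection 60 min, 25 °C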
The depositor's hits bear a star; x = not tested or not shown; ! = repeats disagree. Shown are actives, neighbours in structure and some others; about 1.3% of the full set was active somewhere.

SMILES	LEDGF integ inh	TDP2 absorb	ASAP1 inh	Casp6 inh	ARFGAP1 inhibitor
O=C(NCC(c1ccco1)N1CCc2ccccc21)c1ccccc1 (stereo unspecified)	-1.4	7.0	-5.7	51.6*	-4.2
CC(/C=C1\SC(=S)N(CCCC(=O)Nc2ccc(C(=O)O)cc2)C1=O)=C\c1ccccc1	4.3	5.3	3.1	x	7.1
CCC(=O)N(C)CCc1cc2c(c(OC)c1/C=N/Nc1ccc(C(=O)O)cc1)OCO2	0.6	21.6	9.1	1.0	-6.2
O=C(N/N=C/C=C\c1ccco1)c1ccccn1	10.2	-1.0	6.6	37.2*	-4.3
CCOC(=O)N(O)c1ccc(C=Cc2ccccc2)cc1	7.5	-1.4	-2.2	67.4*	3.8
CCOC(=O)c1c(C)c(C(=O)NCc2ccccc2OC)c(C)n1C	5.6	-9.7	1.9	0.4	-2.4
Cc1sc2ncnc(SCC(=O)Nc3ncccc3O)c2c1C	5.3	3.3	21.7	42.8*	-6.3
COc1ccccc1N(CC(=O)NCCSCc1ccccc1Cl)S(C)(=O)=O	-2.2	0.6	8.8	38.8*	5.4
COc1ccc(CCN2CC(C(=O)NCCc3ccc(C)cc3)CC2=O)cc1OC (stereo unspecified)	3.5	2.9	1.2	47.8*	-0.5
Nc1ccc(S(=O)(=O)c2cc(O)c3ccccc3c2O)cc1	9.4	27.6*	9.4	28.7	-5.3
CC(=O)c1ccc(S(=O)(=O)Nc2c(C)nn(C)c2C)cc1	-8.9	-1.0	-4.6	43.3*	-17.7
Cc1nnc(SCC(=O)NC2CCCCCC2)n1C(C)C	-2.5	8.5	14.8	43.7*	5.1
COc1cccc(NC(=O)C(=O)c2cn(CC(=O)N3CCCC3)c3ccccc23)c1	1.0	-1.1	-6.7	2.0	0.1
O=C(/C=C/c1ccco1)N1CCN(S(=O)(=O)c2ccccc2)CC1	9.6	-0.7	-2.8	47.6*	-2.1
CN(C)C(=O)CCCc1nc(-c2ccc(Cl)cc2)no1	9.4	-3.8	13.6	x	3.6
COCCCNC(=O)CSc1ccsc1[N+](=O)[O-]	2.8	-3.7	3.6	20.1	-9.1
C=CCN(CC=C)C(=S)NC(=O)c1ccc(OC)cc1	-0.7	3.1	-6.2	4.4	-0.6
O=C(CCCc1nc(-c2ccccc2)no1)NC1CCCC1	3.6	3.0	2.3	4.5	-2.6
Nc1ccn([C@@H]2O[C@H](CNCc3cc(Br)ccc3OCc3ccccc3)[C@@H](O)[C@H]2O)c(=O)n1	1.9	2.9	3.9	-0.6	-7.0
CN1CCN(C2=C(NS(=O)(=O)c3cccs3)C(=O)c3ccccc3C2=O)CC1	1.8	19.6	-5.9	47.1*	6.2
NC(=O)C1CCN(c2nc3ccccc3nc2NS(=O)(=O)c2ccc(Br)cc2)CC1	0.0	9.2	-6.8	1.6	-2.9
O=C(O)c1cc(S(=O)(=O)N2CCN(S(=O)(=O)c3ccc4ccccc4c3)CC2)ccc1Br	9.0	0.2	3.2	40.3*	-7.3
COc1ccc(NS(=O)(=O)CC23CCC(CC2=O)C3(C)C)cc1 (stereo unspecified)	-4.0	-3.1	-1.1	x	-1.9
S=C(NCc1ccccc1)NCc1cccc(Cl)c1	-0.2	-9.6	-3.9	-0.7	11.7
O=C(NC1CCCCC1)N[C@H]1C=C[C@@H](CC(=O)N2CCOCC2)O[C@@H]1CO	x	x	x	36.8*	x
SMILES	LEDGF integ inh	TDP2 absorb	ASAP1 inh	Casp6 inh	ARFGAP1 inhibitor
CCOc1cc(/C=N/Nc2ncnc(Cl)c2N)ccc1O	4.2	-4.1	-3.6	x	-2.5
CC(C)(C)OC(=O)NCCCC[C@H](NC(=O)[C@H](Cc1c[nH]c2ccccc12)NC(=O)OCc1ccccc1)C(=O)O	-2.7	7.9	4.9	38.8*	-1.0
COc1ccccc1/C=C1\SC(=S)N(CCC(=O)Nc2ccc(C(=O)O)c(O)c2)C1=O	4.4	-6.7	6.2	40.8*	16.9
COc1ccc(C(=O)/C=C/c2ccc(OCc3ccccc3)cc2)cc1CSCC(=O)O	3.4	3.0	0.7	43.9*	0.6
CCC(C)(C)NC(=O)CN(C(=O)CNS(=O)(=O)c1ccc(F)cc1)c1ccc2c(c1)OCCO2	-0.7	1.2	-1.4	47.4*	-4.8
O=C(O)CCC(=O)N1N=C(c2ccco2)CC1c1ccco1 (stereo unspecified)	11.8	5.3	2.6	41.1*	10.2
CCCOc1ccc(Br)cc1/C=N/NC(=O)c1cc(OC)c(OC)c(OC)c1	-3.0	3.7	-0.6	x	4.3
O=c1cc(-c2ccc(O)cc2)oc2c(-c3c(O)cc(O)c4c(=O)cc(-c5ccc(O)cc5)oc34)c(O)cc(O)c12	0.9	-4.3	21.1	11.2	6.7
COc1ccc(C2SCC(C(=O)O)N2C(C)=O)cc1 (stereo unspecified)	-0.3	13.6	-2.0	x	-12.5
Cc1ccc(NC(=O)CN2C(=O)N/C(=C/c3cc(C)n(-c4cccc(C(=O)O)c4)c3C)C2=O)cc1	26.0*	-10.6	-7.7	71.8*	-21.8
CCN1CCN(CCCNC(=O)CS(=O)(=O)Cc2nc(-c3ccccc3C)oc2C)CC1	-4.9	-1.5	-13.4	-36.4	-3.9
O=C(NCC[C@H]1CC[C@H](NC(=O)C2CC2)[C@H](CO)O1)c1cc(Cl)cc(Cl)c1	x	x	x	-2.4	x
Cc1cccc(N=Cc2[nH]c3ccc(Br)c(Cl)c3c2O)c1	-0.6	28.8*	11.1	x	2.2
O=C1CCCc2ccccc2N1Cc1ccccc1Cl	-4.3	-16.6	-11.7	x	25.1*
COc1ccc(/C=C2\SC(=S)NC2=O)cc1OS(=O)(=O)c1ccc(NC(C)=O)cc1	-1.4	-2.5	9.3	40.1*	1.8
O=C(c1ccccc1)N1CC(=O)N2[C@H](CO)[C@@H](c3ccc(C4=CCCC4)cc3)[C@@H]2C1	x	x	x	-1.3	x
Fc1cccc(Cl)c1/C=N/Nc1ccccn1	2.1	0.8	-2.2	x	-3.3
CCC(=O)N1CCC1(C)C(=O)Nc1ccc2c(c1)CCN2C(C)=O (stereo unspecified)	2.5	2.6	0.5	48.6*	5.5
O=C1N/C(=C\c2ccc(O)cc2)C(=O)c2ccccc21	x	x	x	82.8*	x
CN1CCN(CC(=O)n2c3c(c4ccccc42)CCCC3)CC1	-3.5	29.1*	3.5	x	9.0
COCCNC(C(=O)Nc1ccc(C)cc1[N+](=O)[O-])c1ccccc1 (stereo unspecified)	1.4	11.1	-3.8	4.5	-10.4
COC(=O)c1ccccc1NC(=O)C1CCCN(S(=O)(=O)c2ccc(OC)cc2)C1 (stereo unspecified)	0.3	-3.6	6.7	x	2.0
COc1ccccc1NS(=O)(=O)c1cc(C(=O)NC2CCN(Cc3ccccc3)CC2)ccc1C	-0.4	-4.3	2.2	55.2*	1.9
O=C(O)CCC(=O)OCCc1cc2ccccc2c(=O)o1	3.3	11.5	6.8	-1.1	-6.5
COc1ccc(NC(=S)NCCc2ccccc2)c(C)c1	0.6	9.6	-6.0	36.4*	-2.6
